Results as given in ChEMBL document CHEMBL4834405, “Structure-Based Design of High-Affinity Macrocyclic FKBP51 Inhibitors” (J Med Chem, 2021).

Assays:
[1] = target: Peptidyl-prolyl cis-trans isomerase FKBP1A (Homo sapiens, UniProt P62942); test: (§1) Displacement of fluorescent tracer 5-(3-(4-((1S,5S,6S)-10-(3,5-dichlorophenylsulfonyl)-2-oxo-3-(pyridin-3-ylmethyl)-3,10-diazabicyclo[4.3.1]decan-5-yl)-1H-1,2,3-triazol-1-yl)propylcarbamoyl)-2-(6-(dimethylamino)-3-(dimethyliminio)-3H-xanthen-9-yl)benzoate from recombinant full length C-terminal FLAG-tagged FKBP12 (unknown origin) expressed in Escherichia coli BL21 (DE2) cells incubated for 30 mins by fluorescence polarisation competition binding assay
Peptidyl-prolyl cis-trans isomerase FKBP1A, sequence (P62942 whole entry): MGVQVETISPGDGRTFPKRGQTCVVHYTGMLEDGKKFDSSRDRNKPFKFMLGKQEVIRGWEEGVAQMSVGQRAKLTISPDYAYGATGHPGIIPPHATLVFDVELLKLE
Summary of the method: (§2)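 Competitive FP in 150 mM NaCl, 20 mM HEPES pH 8.0, 0.002% Triton X-100. Ligand 1:1 serially diluted in DMSO and premixed with fluorescent tracer, tracer working solution 11.9 nM (FKBP12.6, 51FK1, 52FK1) or 5.95 nM (FKBP12) before final 10-fold dilution into protein. 30 min at room temperature, read at ex/em 535/590 nm. Weighted SD from at least two independent runs.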

[2] = target: T1, Peptidyl-prolyl cis-trans isomerase FKBP5 (Homo sapiens, UniProt Q13451); test: as §1, with “FKBP51” for “FKBP12”, “(DE3)” for “(DE2)”
T1 sequence (Q13451 whole entry): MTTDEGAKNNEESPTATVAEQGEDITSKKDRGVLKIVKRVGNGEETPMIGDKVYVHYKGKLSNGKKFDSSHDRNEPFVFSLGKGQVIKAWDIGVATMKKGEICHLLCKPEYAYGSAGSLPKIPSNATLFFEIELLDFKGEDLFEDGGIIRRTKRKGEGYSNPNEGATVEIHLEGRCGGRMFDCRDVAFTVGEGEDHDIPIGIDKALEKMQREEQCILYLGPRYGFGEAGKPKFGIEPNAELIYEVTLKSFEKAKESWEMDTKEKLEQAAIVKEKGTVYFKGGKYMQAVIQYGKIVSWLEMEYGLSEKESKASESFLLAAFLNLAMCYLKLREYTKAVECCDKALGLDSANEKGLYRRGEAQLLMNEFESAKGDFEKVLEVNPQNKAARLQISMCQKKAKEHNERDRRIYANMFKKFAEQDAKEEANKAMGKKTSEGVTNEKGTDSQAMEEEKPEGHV

[3] = target: Peptidyl-prolyl cis-trans isomerase FKBP1B (Homo sapiens, UniProt P68106); test: as §1, with “FKBP12.6” for “FKBP12”, “(DE3)” for “(DE2)”, “competition” for “competition binding”; summary of the method: as §2
Peptidyl-prolyl cis-trans isomerase FKBP1B, sequence (P68106 whole entry): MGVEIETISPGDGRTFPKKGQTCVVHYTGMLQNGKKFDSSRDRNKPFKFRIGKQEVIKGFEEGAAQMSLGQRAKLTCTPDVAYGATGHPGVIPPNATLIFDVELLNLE

[4] = (§3) Selectivity ratio of Kd for displacement of fluorescent tracer 5-(3-(4-((1S,5S,6S)-10-(3,5-dichlorophenylsulfonyl)-2-oxo-3-(pyridin-3-ylmethyl)-3,10-diazabicyclo[4.3.1]decan-5-yl)-1H-1,2,3-triazol-1-yl)propylcarbamoyl)-2-(6-(dimethylamino)-3-(dimethyliminio)-3H-xanthen-9-yl)benzoate from recombinant full length C-terminal FLAG-tagged FJBP12 to Kd for displacement of fluorescent tracer 5-(3-(4-((1S,5S,6S)-10-(3,5-dichlorophenylsulfonyl)-2-oxo-3-(pyridin-3-ylmethyl)-3,10-diazabicyclo[4.3.1]decan-5-yl)-1H-1,2,3-triazol-1-yl)propylcarbamoyl)-2-(6-(dimethylamino)-3-(dimethyliminio)-3H-xanthen-9-yl)benzoate from recombinant full length C-terminal FLAG-tagged FKBP51 (unknown origin)
[5] = as §3, with “FKBP52 (unknown origin)” for “FJBP12”
[6] = target: T2, Peptidyl-prolyl cis-trans isomerase FKBP4 (Homo sapiens, UniProt Q02790); test: as §1, with “FKBP52” for “FKBP12”, “(DE3)” for “(DE2)”; summary of the method: as §2
T2 sequence (Q02790 whole entry): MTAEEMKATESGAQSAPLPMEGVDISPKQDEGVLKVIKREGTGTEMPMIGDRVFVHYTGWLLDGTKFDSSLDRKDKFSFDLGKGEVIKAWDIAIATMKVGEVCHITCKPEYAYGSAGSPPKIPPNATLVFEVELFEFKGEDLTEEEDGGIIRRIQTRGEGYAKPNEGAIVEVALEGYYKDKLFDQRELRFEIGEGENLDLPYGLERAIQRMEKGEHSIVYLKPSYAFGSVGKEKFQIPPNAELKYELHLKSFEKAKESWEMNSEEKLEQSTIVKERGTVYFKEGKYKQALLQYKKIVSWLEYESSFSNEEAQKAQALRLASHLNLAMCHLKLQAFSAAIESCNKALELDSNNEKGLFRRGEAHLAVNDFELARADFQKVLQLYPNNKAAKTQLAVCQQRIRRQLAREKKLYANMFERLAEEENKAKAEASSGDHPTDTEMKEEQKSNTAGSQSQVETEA

[7] = as §3, with “FKBP12.6 (unknown origin)” for “FJBP12”

Row | Kd [1] [nM] | Kd [2] [nM] | Kd [3] [nM] | Selectivity ratio [4] | Selectivity ratio [5] | Kd [6] [nM] | Selectivity ratio [7] | Compound
1 | 768 | 89 | 606 | 8.6 | > 112 | > 10000 | 6.8 | COc1ccc(CC[C@H]2OC(=O)[C@@H]3CCCCN3C(=O)[C@@H](C3CCCCC3)c3cc(OC)c(c(OC)c3)OC/C=C/COc3cccc2c3)cc1OC
2 | 1010 |  | 715 |  |  | > 10000 |  | COc1ccc(CC[C@H]2OC(=O)[C@@H]3CCCCN3C(=O)[C@@H](C3CCCCC3)c3cc(OC)c(c(OC)c3)OCCOC/C=C/COc3cccc2c3)cc1OC
3 | 532 | 68 | 227 | 7.8 | > 147 | > 10000 | 3.3 | COc1ccc(CC[C@H]2OC(=O)[C@@H]3CCCCN3C(=O)[C@@H](C3CCCCC3)c3cc(OC)c(c(OC)c3)OCCOc3cccc2c3)cc1OC
4 | 113 | 29 | 62 | 3.8 | 154 | 4460 | 2.1 | COc1ccc(CC[C@H]2OC(=O)[C@@H]3CCCCN3C(=O)[C@@H](C3CCCCC3)c3cc(OC)c(OC)c(c3)OCCCCOc3cccc2c3)cc1OC
5 | 86 | 11 | 38 | 7.8 | 425 | 4670 | 3.4 | COc1ccc(CC[C@H]2OC(=O)[C@@H]3CCCCN3C(=O)[C@@H](C3CCCCC3)c3cc(OC)c(c(OC)c3)OCCC(=O)COc3cccc2c3)cc1OC
6 | 1010 | 149 | 1080 | 6.8 | > 67 | > 10000 | 7.2 | COc1ccc(CC[C@H]2OC(=O)[C@@H]3CCCCN3C(=O)[C@@H](C3CCCCC3)c3cc(OC)c(c(OC)c3)OCC/C=C/COc3cccc2c3)cc1OC
7 | 135 | 61 | 115 | 2.2 | > 164 | > 10000 | 1.9 | COc1ccc(CC[C@H]2OC(=O)[C@@H]3CCCCN3C(=O)[C@@H](C3CCCCC3)c3cc(OC)c(OC)c(c3)OCCOCCCCOc3cccc2c3)cc1OC
8 | 79 | 12 | 85 | 6.5 | 66.2 | 795 | 7 | COc1ccc(CC[C@H]2OC(=O)[C@@H]3CCCCN3C(=O)[C@@H](C3CCCCC3)c3cc(OC)c(c(OC)c3)OCC(O)C(O)COc3cccc2c3)cc1OC (mixture of isomers)
9 | 744 | 70 | 446 | 10.6 | > 142 | > 10000 | 6.3 | COc1ccc(CC[C@H]2OC(=O)[C@@H]3CCCCN3C(=O)[C@@H](C3CCCCC3)c3cc(OC)c(c(OC)c3)OCCCOc3cccc2c3)cc1OC
10 | 345 | 137 | 301 | 2.5 | > 73 | > 10000 | 2.2 | COc1ccc(CC[C@H]2OC(=O)[C@@H]3CCCCN3C(=O)[C@@H](C3CCCCC3)c3cc(OC)c(OC)c(c3)OCCOC/C=C\COc3cccc2c3)cc1OC
11 | 815 | 67 | 658 | 12.2 | > 149 | > 10000 | 9.8 | COc1ccc(CC[C@H]2OC(=O)[C@@H]3CCCCN3C(=O)[C@@H](C3CCCCC3)c3cc(OC)c(c(OC)c3)OC/C=C\COc3cccc2c3)cc1OC
12 | 59 | 12 | 32 | 4.9 | 294 | 3530 | 2.7 | COc1ccc(CC[C@H]2OC(=O)[C@@H]3CCCCN3C(=O)[C@@H](C3CCCCC3)c3cc(OC)c(OC)c(c3)OCCC(=O)COc3cccc2c3)cc1OC
13 | 212 | 108 | 216 | 1.9 | 49.9 | 5390 | 2 | COc1ccc(CC[C@H]2OC(=O)[C@@H]3CCCCN3C(=O)[C@@H](C3CCCCC3)c3cc(OC)c(OC)c(c3)OC/C=C/COc3cccc2c3)cc1OC
14 | 1110 | 138 | 429 | 8 | > 72 | > 10000 | 3.1 | COc1ccc(CC[C@H]2OC(=O)[C@@H]3CCCCN3C(=O)[C@@H](C3CCCCC3)c3cc(OC)c(c(OC)c3)OCCOCCCCOc3cccc2c3)cc1OC
15 | 494 | 144 | 352 | 3.4 | > 69 | > 10000 | 2.3 | COc1ccc(CC[C@H]2OC(=O)[C@@H]3CCCCN3C(=O)[C@@H](C3CCCCC3)c3cc(OC)c(OC)c(c3)OCCCOC/C=C\COc3cccc2c3)cc1OC
16 | 484 | 75 | 277 | 6.4 | > 133 | > 10000 | 3.7 | COc1ccc(CC[C@H]2OC(=O)[C@@H]3CCCCN3C(=O)[C@@H](C3CCCCC3)c3cc(OC)c(c(OC)c3)OCCCOCCCCOc3cccc2c3)cc1OC
17 | 798 |  | 344 |  |  | > 10000 |  | COc1ccc(CC[C@H]2OC(=O)[C@@H]3CCCCN3C(=O)[C@@H](C3CCCCC3)c3cc(OC)c(c(OC)c3)OCCOC/C=C\COc3cccc2c3)cc1OC
18 | 263 | 83 | 203 |  |  | > 10000 |  | COc1cccc([C@@H](CCc2ccc(OC)c(OC)c2)OC(=O)[C@@H]2CCCCN2C(=O)[C@H](c2cc(OC)c(OC)c(OC)c2)C2CCCCC2)c1
19 | 192 | 62 | 105 | 3.1 | > 161 | > 10000 | 1.7 | COc1ccc(CC[C@H]2OC(=O)[C@@H]3CCCCN3C(=O)[C@@H](C3CCCCC3)c3cc(OC)c(OC)c(c3)OCCOC/C=C/COc3cccc2c3)cc1OC
20 | 66 | 28 | 43 | 2.4 | 146 | 4100 | 1.5 | COc1ccc(CC[C@H]2OC(=O)[C@@H]3CCCCN3C(=O)[C@@H](C3CCCCC3)c3cc(OC)c(OC)c(c3)OCCCC(=O)COc3cccc2c3)cc1OC
21 | 247 | 55 | 82 | 4.5 | > 165 | 9090 | 1.5 | COc1ccc(CC[C@H]2OC(=O)[C@@H]3CCCCN3C(=O)[C@@H](C3CCCCC3)c3cc(OC)c(OC)c(c3)OCCOc3cccc2c3)cc1OC
